Experimental findings from the array DNA melting data of Ke et al. (doi:10.1101/2024.01.08.574731) are described below.

Data set [1] can be described thus: folding enthalpy; higher = less favourable; fluorescence melt of hairpins on a sequencing array, two-state fit. The following applies: sodium 0.088 M. A digest of the protocol: (§1)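 Cy3 fluorescence of library hairpins on a sequenced MiSeq flow cell, with annealed Cy3 and quencher oligos, was imaged in 50 mM Na-HEPES pH 8.0, 25 mM NaCl in 2.5 °C steps up to 60 °C. Signals were normalised to pre-quench Cy3 and to control variants. Melting temperature and folding enthalpy came from bootstrapped two-state fits, inverse-variance combined over four replicates. Fitted temperatures were raised by 9.35 °C to match UV melts.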

A short description of data set [2]: melting temperature; fluorescence melt of hairpins on a sequencing array, two-state fit, raised by 9.35 °C to match UV melts. As to conditions: sodium 0.088 M. Summed up: as §1

On to GTAAAGGCGAAAGCCTAC (((..(((....)))))), for which the folding enthalpy in data set [1] is -10 kcal/mol. In data set [2], the Tm was 35 °C.
For GGCCAGCGAAAGCTAGCC (((.(((....))).))), in data set [1], the folding enthalpy is -29.6 kcal/mol. Also, the Tm in data set [2] worked out at 56.4 °C.
With GATCCTAATCAGGATC ((((((....)))))), the folding enthalpy in data set [1] was -38.6 kcal/mol. Also, the Tm in data set [2] came out at 50.5 °C.
On the same counts, the results for GATCAGGGAAACCTGGTC ((.((((....)))).)) are -29.2 kcal/mol and 47.4 °C.
For the sequence GCACTGCGAAAGCAAGGC ((..(((....)))..)), the folding enthalpy in data set [1] was -17.8 kcal/mol. The Tm in data set [2] was determined as 47.5 °C.
On to GAGATAACGAAAGTTCTC (((..(((....)))))), for which the folding enthalpy in data set [1] was -20.8 kcal/mol. The Tm in data set [2] worked out at 30.7 °C.
On the same counts, the results for GGTACTCCGAAAGGAACC (((..(((....)))))) are -9.52 kcal/mol and 25.4 °C.
On the same counts, the results for GCACGGCGAAAGCCACGC ((..(((....)))..)) are -19.1 kcal/mol and 54.9 °C.
On the same counts, the results for GTCGGACGAAAGTCGGAC (((.(((....))).))) are -32.3 kcal/mol and 58.5 °C.
As to GCATCCGAAAGGACGTGC ((((((....)))..))), the folding enthalpy in data set [1] is -19.4 kcal/mol. Further, the Tm in data set [2] was 38.3 °C.
For the sequence GAAGCACGAAAGTGATTC (((.(((....))).))), the folding enthalpy in data set [1] was -35.1 kcal/mol. For the same sequence, the Tm in data set [2] was 60 °C.
On the same counts, the results for GGAAACCGAAAGGTGTCC (((.(((....))).))) are -31.1 kcal/mol and 52.4 °C.
Turning to GGGCGCGGAAACGCACCC (((.(((....))).))), the folding enthalpy in data set [1] was -43.8 kcal/mol. In data set [2], the Tm is 62.6 °C.
On the same counts, the results for GCGGAACACCGC ((((....)))) are -23.2 kcal/mol and 54.6 °C.
On the same counts, the results for GGGAATGGAAACATTCTC (.(((((....))))).) are -24.2 kcal/mol and 44.9 °C.
On the same counts, the results for GCCTGGCGAAAGCTCGGC (((..((....))..))) are -18.8 kcal/mol and 55.9 °C.
Take GTCGTCGAAAGACGGAC ((((((....))).))): in data set [1], the folding enthalpy was -13.6 kcal/mol. Also, the Tm in data set [2] came to 56.2 °C.
Take GCTAGGCGAAAGCTTAGC ((((.((....)).)))): the folding enthalpy in data set [1] is -31.1 kcal/mol. Also, the Tm in data set [2] came to 61 °C.
On to GCGTACGAAAGTAATCGC ((((((....)))..))), for which the folding enthalpy in data set [1] is -23.6 kcal/mol. In addition, the Tm in data set [2] came out at 44.1 °C.
GGTCATGGAAACATGATC (.(((((....))))).): the folding enthalpy in data set [1] was -31.5 kcal/mol. Also, the Tm in data set [2] turned out to be 47 °C.
GCGTACGAAAGTAGCGC ((((((....))).))): the folding enthalpy in data set [1] was -31.1 kcal/mol. Further, the Tm in data set [2] is 68.8 °C.
As to GATCACGGTCGTGATC ((((((....)))))), in data set [1], the folding enthalpy was -39.6 kcal/mol. Further, the Tm in data set [2] came out at 60.7 °C.
As to GAACAGCGAAAGCTATTC (((.(((....))).))), in data set [1], the folding enthalpy was -15.6 kcal/mol. The Tm in data set [2] is 34.7 °C.
On the same counts, the results for CCTATGAAAATAGG (((((....))))) are -14.2 kcal/mol and 41.2 °C.
On the same counts, the results for GCTCCGCGAAAGCACAGC (((..((....))..))) are -8.71 kcal/mol and 31.3 °C.
Regarding GTATGCGGAAACGCACAC ((.((((....)))).)), the folding enthalpy in data set [1] was -15.4 kcal/mol. In addition, the Tm in data set [2] worked out at 40 °C.
On the same counts, the results for GTATCAGAAATGATAC ((((((....)))))) are -31.6 kcal/mol and 45.6 °C.
Consider GGATGCCCGAAAGGGTCC (((..(((....)))))), for which the folding enthalpy in data set [1] is -11 kcal/mol. In addition, in data set [2], the Tm was 33.2 °C.
On the same counts, the results for GCGTGTTGACGC ((((....)))) are -23.9 kcal/mol and 55 °C.
On the same counts, the results for TTAGTGAAAACTAA (((((....))))) are -8.57 kcal/mol and 27.8 °C.
Take GCACGACGAAAGTCTTGC (((.(((....))).))): the folding enthalpy in data set [1] was -35.8 kcal/mol. Moreover, the Tm in data set [2] came out at 53.7 °C.
On the same counts, the results for GGTAGCCGAAAGGCAACC (((.(((....))).))) are -23.8 kcal/mol and 57.9 °C.
GCGCGCGGAAACGCACGC (((.(((....))).))): the folding enthalpy in data set [1] is -32.6 kcal/mol. For the same sequence, in data set [2], the Tm was determined as 67.8 °C.
On the same counts, the results for GACGCTGGAAACGGCGTC (((((.(....).))))) are -44.2 kcal/mol and 64.9 °C.
With GAAACAGGAAACTGTTCC (.(((((....))))).), the folding enthalpy in data set [1] is -14.9 kcal/mol. In addition, the Tm in data set [2] was determined as 35.3 °C.
On the same counts, the results for GACATACCGAAAGGTGTC (((..(((....)))))) are -18.2 kcal/mol and 41.3 °C.
For GATCCCGACTGGGATC ((((((....)))))), in data set [1], the folding enthalpy was -38.5 kcal/mol. For the same sequence, the Tm in data set [2] was 65.8 °C.
Turning to GATCGCTCACGCGATC ((((((....)))))), the folding enthalpy in data set [1] was -41.2 kcal/mol. The Tm in data set [2] is 67.8 °C.
On the same counts, the results for GAGAACCCGAAAGGGCTC (((..(((....)))))) are -13.9 kcal/mol and 34.9 °C.
GAGCGACCGAAAGGTCTC (((..(((....)))))): the folding enthalpy in data set [1] was -10.2 kcal/mol. In addition, the Tm in data set [2] came to 33.1 °C.
On the same counts, the results for GTAGCTCGAAAGAGTTAC (((.(((....))).))) are -33.6 kcal/mol and 50.6 °C.
On the same counts, the results for GCGTAGCGAAAGCCGCGC (((..((....))..))) are -16.2 kcal/mol and 61.6 °C.
On the same counts, the results for GGGCACGAAAGTGACCCC ((((((....)))..))) are -10.3 kcal/mol and 68.5 °C.
For the sequence GAGTGAGAAATCACTC ((((((....)))))), the folding enthalpy in data set [1] is -34.3 kcal/mol. The Tm in data set [2] was 53.7 °C.
As to GTTTGGGGAAACCCAAAC (((((((....))))))), the folding enthalpy in data set [1] is -42.3 kcal/mol. Further, the Tm in data set [2] was 59 °C.
In the case of GCGCGAGGAAACTCACGC (((.(((....))).))), the folding enthalpy in data set [1] was -38.2 kcal/mol. Moreover, the Tm in data set [2] was 53.8 °C.
Take GCAGTGCCGAAAGGCTGC (((..(((....)))))): the folding enthalpy in data set [1] is -14.8 kcal/mol. Further, the Tm in data set [2] was found to be 49.8 °C.
As for GATCGCCGGAGCGATC ((((((....)))))), in data set [1], the folding enthalpy was -31.6 kcal/mol. In addition, the Tm in data set [2] is 68.9 °C.
With GGTAACGAAAGTTGGACC ((((((....)))..))), the folding enthalpy in data set [1] was -15.5 kcal/mol. Also, the Tm in data set [2] is 26.8 °C.
GGGTGCGAAAGCAGTCCC ((((((....)))..))): the folding enthalpy in data set [1] is -14.6 kcal/mol. For the same sequence, the Tm in data set [2] is 50.5 °C.
On the same counts, the results for GACGTAGGAAACTACACC (..((((....))))..) are -10.2 kcal/mol and 25.2 °C.
For the sequence GCCAAGGCGAAAGCCGGC (((..(((....)))))), in data set [1], the folding enthalpy is -15.7 kcal/mol. Also, the Tm in data set [2] stood at 65.8 °C.
On the same counts, the results for GTGCAACGAAAGTTACAC (((.(((....))).))) are -22.6 kcal/mol and 44.9 °C.
Consider GTGTCCCGAAAGGGCCAC (((.(((....))).))), for which, in data set [1], the folding enthalpy was -23.8 kcal/mol. For the same sequence, in data set [2], the Tm amounted to 56.4 °C.
As for GGTGGCGAAAGCCGAACC ((((((....)))..))), the folding enthalpy in data set [1] is -14.9 kcal/mol. Further, the Tm in data set [2] came out at 45.3 °C.
On the same counts, the results for GGCGGAGGAAACCCCGCC (((((.(....).))))) are -33.4 kcal/mol and 64.5 °C.
On to GGGCTCCGAAAGGACCCC (((.(((....))).))), for which the folding enthalpy in data set [1] is -20.5 kcal/mol. For the same sequence, the Tm in data set [2] is 53.9 °C.
On the same counts, the results for GCGGTCGAAAGACGCGC ((((((....))).))) are -30.8 kcal/mol and 65.6 °C.
On the same counts, the results for GCACCCTCGAAAGAGTGC (((..(((....)))))) are -23.1 kcal/mol and 41.6 °C.
On to GGAGAGCGAAAGCTTTCC (((.(((....))).))), for which the folding enthalpy in data set [1] was -31.6 kcal/mol. Besides, the Tm in data set [2] is 53.6 °C.
On the same counts, the results for GCCATCGAAAGATGGGC ((((((....))).))) are -15.4 kcal/mol and 63.2 °C.
GTTGGGGGAAACCCCGAC ((.((((....)))).)): the folding enthalpy in data set [1] was -24.2 kcal/mol. Moreover, in data set [2], the Tm stood at 56.6 °C.
For the sequence GTCACGTCGAAAGACGAC (((..(((....)))))), in data set [1], the folding enthalpy was -9.85 kcal/mol. Further, the Tm in data set [2] is 32.1 °C.
On the same counts, the results for GCACTTCGAAAGAATGC (((.(((....)))))) are -31.2 kcal/mol and 41.5 °C.
On the same counts, the results for GGCCTGGGAAACTAGGCC (((((.(....).))))) are -49.7 kcal/mol and 59.2 °C.
On the same counts, the results for GTCGCGGGAAACTGCGGC (.(((.(....).))).) are -27.1 kcal/mol and 54.7 °C.
With GATGCAGGAAACTACATC ((((.((....)).)))), in data set [1], the folding enthalpy was -30.7 kcal/mol. Moreover, the Tm in data set [2] turned out to be 36.4 °C.
On the same counts, the results for GAAGGAGGAAACCCCTTC (((((.(....).))))) are -31.3 kcal/mol and 36.9 °C.
On the same counts, the results for GCTCGTGGAAACACAAGC (((.(((....))).))) are -20 kcal/mol and 43.9 °C.
On the same counts, the results for GCGTATTAACGC ((((....)))) are -22.1 kcal/mol and 53.8 °C.
Regarding GGCCACGGAAACGTGGTC (.(((((....))))).), in data set [1], the folding enthalpy is -25.7 kcal/mol. Further, in data set [2], the Tm turned out to be 64.9 °C.
On the same counts, the results for GCACGTGGAAACACACGC ((..(((....)))..)) are -21.3 kcal/mol and 37.8 °C.
As to GAATGGCGAAAGCCCTTC (((.(((....))).))), the folding enthalpy in data set [1] was -20 kcal/mol. The Tm in data set [2] was found to be 38.4 °C.
On the same counts, the results for GCCGGGCGAAAGCCCTGC ((.((((....)))).)) are -14.9 kcal/mol and 57.2 °C.
